Measured values: ChEMBL document CHEMBL3232746, “Diamidine compounds for selective inhibition of protein arginine methyltransferase 1” (J Med Chem, 2014)
Active and inactive are the calls of the source. The rule behind the calls is not given here.

Columns and labels:
[1] = biological target: Protein arginine N-methyltransferase 6 (Homo sapiens, UniProt Q96LA8); assay: Inhibition of His6x-tagged PRMT6 (unknown origin) using [3H]SAM and histone H3.1 as substrate at 20 uM after 1 hr by P81 filter binding assay
Method in brief: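 P81 filter-binding assay with 1 μM histone H3.1 as acceptor and 0.5 μM [3H]SAM in 50 mM HEPES pH 8.0, 50 mM NaCl, 1 mM EDTA, 0.5 mM DTT; enzyme, SAM and inhibitor preincubated 5 min, then substrate added; 1 h at 30 °C; methylation by scintillation counting.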

[2] = biological target: T1, Protein arginine N-methyltransferase 1 (Homo sapiens, UniProt Q99873); assay: Inhibition of His6x-tagged recombinant PRMT1 (unknown origin) expressed in Escherichia coli BL21(DE3) using [3H]SAM and histone H4 (1 to 20) as substrate after 8 mins by P81 filter binding assay
Target sequence in this assay (Q99873 whole entry): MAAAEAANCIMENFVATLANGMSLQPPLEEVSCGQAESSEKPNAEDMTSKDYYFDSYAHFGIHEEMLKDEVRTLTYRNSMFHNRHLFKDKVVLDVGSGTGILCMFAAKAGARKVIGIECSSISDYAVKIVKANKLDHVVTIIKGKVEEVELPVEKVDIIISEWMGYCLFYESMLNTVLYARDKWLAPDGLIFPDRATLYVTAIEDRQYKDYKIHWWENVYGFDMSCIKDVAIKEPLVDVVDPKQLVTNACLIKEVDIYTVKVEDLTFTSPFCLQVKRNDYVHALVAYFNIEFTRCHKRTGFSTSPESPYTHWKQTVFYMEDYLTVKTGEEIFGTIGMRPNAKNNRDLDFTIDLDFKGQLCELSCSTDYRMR

[3] = biological target: T2, Protein arginine N-methyltransferase 5 (Homo sapiens, UniProt O14744); assay: Inhibition of HA-tagged recombinant PRMT5 (unknown origin) expressed in HEK293T cells using [3H]SAM and histone H4 (1 to 20) as substrate after 8 mins by P81 filter binding assay; set-up: species or system HEK-293T
Method in brief: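 HA-PRMT5 from HEK293T co-transfected with PRMT5 and WDR77 plasmids, HA-bead purified; 0.04 μM enzyme, 0.5 μM [3H]SAM, 1 μM H4(1–20) in HEPES pH 8.0 buffer; inhibitor preincubated with enzyme and SAM 5 min before peptide start; 8 min at 30 °C; P81 disks washed in NaHCO3 pH 9.0, scintillation counted; IC50 over varied inhibitor concentrations.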

[4] = biological target: T3, Histone-arginine methyltransferase CARM1 (Homo sapiens, UniProt Q86X55); assay: Inhibition of GST-tagged CARM1 (unknown origin) using [3H]SAM and histone H3.1 as substrate at 20 uM after 1 hr by P81 filter binding assay
T3 sequence (Q86X55 whole entry): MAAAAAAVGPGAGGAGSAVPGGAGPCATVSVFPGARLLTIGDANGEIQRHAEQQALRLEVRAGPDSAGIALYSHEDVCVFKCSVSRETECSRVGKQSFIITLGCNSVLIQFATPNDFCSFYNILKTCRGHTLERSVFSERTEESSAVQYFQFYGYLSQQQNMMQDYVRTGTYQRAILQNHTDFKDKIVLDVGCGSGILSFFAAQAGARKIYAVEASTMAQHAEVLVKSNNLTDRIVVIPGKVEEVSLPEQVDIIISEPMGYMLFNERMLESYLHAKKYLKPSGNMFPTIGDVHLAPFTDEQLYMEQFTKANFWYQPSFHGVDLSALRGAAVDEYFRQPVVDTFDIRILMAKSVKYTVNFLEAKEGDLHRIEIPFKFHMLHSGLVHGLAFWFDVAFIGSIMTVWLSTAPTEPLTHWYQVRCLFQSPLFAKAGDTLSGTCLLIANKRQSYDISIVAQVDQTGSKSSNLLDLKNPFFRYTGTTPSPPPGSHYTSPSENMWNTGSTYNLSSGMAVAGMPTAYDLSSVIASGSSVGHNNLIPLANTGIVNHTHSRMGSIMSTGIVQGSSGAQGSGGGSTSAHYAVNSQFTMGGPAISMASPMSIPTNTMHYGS

[5] = biological target: T2, Protein arginine N-methyltransferase 5; assay: Inhibition of HA-tagged recombinant PRMT5 (unknown origin) expressed in HEK293T cells using [3H]SAM and histone H4 (1 to 20) as substrate at 20 uM after 8 mins by P81 filter binding assay
Method in brief: (§1)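 Enzyme 0.04 μM (His-PRMT1 purified on Ni-NTA, or HA-PRMT5 co-expressed with WDR77 in 293T and purified on HA beads). Assay used 0.5 μM [3H]SAM and 1 μM H4(1–20) in 50 mM HEPES pH 8.0, 50 mM NaCl, 1 mM EDTA, 0.5 mM DTT. Preincubation 5 min at room temperature, then 8 min at 30 °C. P81 filter binding with scintillation counting. Compared with no-inhibitor control.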

[6] = biological target: T1, Protein arginine N-methyltransferase 1; assay: Inhibition of His6x-tagged recombinant PRMT1 (unknown origin) expressed in Escherichia coli BL21(DE3) using [3H]SAM and histone H4 (1 to 20) as substrate at 20 uM after 8 mins by P81 filter binding assay; method in brief: as §1
Target sequence in this assay (Q99873 whole entry, looked up): as the sequence (Q99873 whole entry) above

HEL = assay: Antiproliferative activity against human HEL cells harboring JAK2 V617F mutant assessed as cell viability at 20 uM measured everyday for 3 days by CellTiter-Glo assay; assay type: functional, cell-based
Method in brief: (§2)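 RPMI + 10% FBS culture; 1000–1500 cells seeded per well; 20 μM compound or matching DMSO volume added; CellTiter-Glo luminescence read at 0, 24, 48, 72 h after treatment; viability expressed as percent of viable cells relative to DMSO-treated control.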

[7] = biological target: T1, Protein arginine N-methyltransferase 1; assay: Inhibition of His6x-tagged recombinant PRMT1 (unknown origin) expressed in Escherichia coli BL21(DE3) using fluorescein-labeled histone H4 (1 to 20) as substrate at 10 to 50 uM after 8 mins by competitive fluorescence anisotropy binding assay
Method in brief: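 0.2 μM fluorescein-labelled H4(1–20) and 2 μM PRMT1 in P81 assay buffer (HEPES pH 8.0); inhibitor titrated in until signal plateaued; anisotropy read at excitation 498 nm, emission 524 nm.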
Target sequence in this assay (Q99873 whole entry, looked up): as the sequence (Q99873 whole entry) above

CMY = assay: Antiproliferative activity against human CMY cells harboring trisomy 21 assessed as cell viability at 20 uM measured everyday for 3 days by CellTiter-Glo assay; assay type: functional, cell-based; method in brief: as §2
Jurkat = assay: Antiproliferative activity against human Jurkat cells assessed as cell viability at 20 uM measured everyday for 3 days by CellTiter-Glo assay; assay type: functional, cell-based; method in brief: as §2
HL-60 = assay: Antiproliferative activity against human HL60 cells with PML-RAR alpha translocation assessed as cell viability at 20 uM measured everyday for 3 days by CellTiter-Glo assay; assay type: functional, cell-based; method in brief: as §2
[8] = biological target: T1, Protein arginine N-methyltransferase 1; assay: Inhibition of PRMT1 in human 293T cells assessed as reduction of GFP-ALY methylation by Western blot analysis; assay type: cell-based
Method in brief: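 GFP-ALY stably expressing 293T cells in DMEM + 10% FBS, treated 15 h with 20 μM compound; lysed on ice in NP-40 buffer; GFP-ALY pulled down on GFP antibody beads; SDS-PAGE and Western blot with ASYM24 methylarginine antibody, equal GFP-ALY loading.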
Target sequence in this assay (Q99873 whole entry, looked up): as the sequence (Q99873 whole entry) above

[9] = biological target: T1, Protein arginine N-methyltransferase 1; assay: Uncompetitive inhibition of His6x-tagged recombinant PRMT1 (unknown origin) expressed in Escherichia coli BL21(DE3) using [3H]SAM and histone H4 (1 to 20) as substrate by double reciprocal plot analysis
Method in brief: (§3)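 Radiometric P81 filter-binding kinetics in 50 mM HEPES pH 8.0, 50 mM NaCl, 1 mM EDTA, 0.5 mM DTT, 30 °C; inhibitor at 0, 10, 20, 30, 40 μM; initial velocities with H4-20 varied at 3 μM [3H]SAM, or [3H]SAM varied at 15 μM H4-20; Michaelis–Menten and double-reciprocal analysis giving Kis and Kii.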
Target sequence in this assay (Q99873 whole entry, looked up): as the sequence (Q99873 whole entry) above

MOLM-13 = assay: Antiproliferative activity against human MOLM13 cells with MLL-AF9 translocation assessed as cell viability at 20 uM measured everyday for 3 days by CellTiter-Glo assay; assay type: functional, cell-based; method in brief: as §2
Homo sapiens = species on record: Homo sapiens; assay: Antiproliferative activity against human CHRF-288-11 cells harboring trisomy 21 assessed as cell viability at 20 uM measured everyday for 3 days by CellTiter-Glo assay; assay type: functional, cell-based; method in brief: as §2
[10] = biological target: T1, Protein arginine N-methyltransferase 1; assay: Competitive inhibition of His6x-tagged recombinant PRMT1 (unknown origin) expressed in Escherichia coli BL21(DE3) using [3H]SAM and histone H4 (1 to 20) as substrate by double reciprocal plot analysis; method in brief: as §3
Target sequence in this assay (Q99873 whole entry, looked up): as the sequence (Q99873 whole entry) above

Sequence of Protein arginine N-methyltransferase 6 (Q96LA8 whole entry): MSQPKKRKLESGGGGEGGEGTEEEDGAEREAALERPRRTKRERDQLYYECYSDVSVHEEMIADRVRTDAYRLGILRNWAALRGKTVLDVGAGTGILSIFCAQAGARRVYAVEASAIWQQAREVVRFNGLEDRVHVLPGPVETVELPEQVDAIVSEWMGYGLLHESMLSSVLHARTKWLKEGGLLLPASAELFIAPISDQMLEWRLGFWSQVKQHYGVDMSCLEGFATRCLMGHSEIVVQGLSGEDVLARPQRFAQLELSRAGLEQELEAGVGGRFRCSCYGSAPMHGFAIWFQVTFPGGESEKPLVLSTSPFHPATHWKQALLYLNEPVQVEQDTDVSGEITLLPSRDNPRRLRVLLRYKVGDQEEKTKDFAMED
T2 sequence (O14744 whole entry): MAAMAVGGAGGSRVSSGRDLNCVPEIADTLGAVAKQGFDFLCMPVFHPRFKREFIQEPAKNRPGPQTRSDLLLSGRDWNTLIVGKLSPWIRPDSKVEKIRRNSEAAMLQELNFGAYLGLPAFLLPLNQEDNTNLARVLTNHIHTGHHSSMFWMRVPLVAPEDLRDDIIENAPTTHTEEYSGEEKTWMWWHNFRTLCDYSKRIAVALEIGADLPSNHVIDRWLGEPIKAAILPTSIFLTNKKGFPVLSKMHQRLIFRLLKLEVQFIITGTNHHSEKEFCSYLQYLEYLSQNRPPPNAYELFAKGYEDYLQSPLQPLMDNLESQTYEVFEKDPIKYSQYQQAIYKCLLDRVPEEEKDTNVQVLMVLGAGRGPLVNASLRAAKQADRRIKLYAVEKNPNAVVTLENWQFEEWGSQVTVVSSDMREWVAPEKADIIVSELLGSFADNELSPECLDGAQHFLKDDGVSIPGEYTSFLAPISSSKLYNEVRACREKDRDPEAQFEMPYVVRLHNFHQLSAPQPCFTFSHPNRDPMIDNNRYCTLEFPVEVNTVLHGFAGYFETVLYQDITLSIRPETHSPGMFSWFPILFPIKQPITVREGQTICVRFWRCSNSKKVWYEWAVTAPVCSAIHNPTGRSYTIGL

Compound | IC50 [1] | IC50 [2] | IC50 [3] | IC50 [4] | inhibition [5] | inhibition [6] | also measured
N=C(N)c1ccc(-c2ccc(-c3ccc(C(=N)N)nc3)o2)cc1 | 211 µM | 7.2 µM | 186 µM | > 400 µM |  |  | 
N=C(N)c1ccc(-c2ccc(-c3ccc(C(=N)N)c(F)c3)o2)cc1F |  |  |  |  | Active | Active | 
N=C(N)c1ccc(-c2ccc(-c3ccc(OCCCCCCCCOc4ccc(-c5ccc(-c6ccc(C(=N)N)cc6)o5)cc4)cc3)o2)cc1 |  |  |  |  | > 85% | > 85% | 
N=C(N)c1ccc(-c2ccc(-c3ccc(C(=N)N)cc3)o2)cc1 [FURAMIDINE] | 283 µM | 9.4 µM | 166 µM | > 400 µM | 11% | > 75% | inhibition (HEL): inactive; inhibition [7]: Active; inhibition (CMY): Active; inhibition (Jurkat): Active; inhibition (HL-60): Active; inhibition [8]: Active; Kii [9]: 26 µM; inhibition (MOLM-13): Active; inhibition (Homo sapiens): Active; Kis [10]: 2.6 µM
N=C(N)c1ccc(/C=C/c2ccc(C(=N)N)cc2)cc1 [STILBAMIDINE] | 173 µM |  | 44.1 µM | 400 µM |  |  | 
